From ChEMBL document CHEMBL1806459, “Discovery of N-(1-ethylpropyl)-[3-methoxy-5-(2-methoxy-4-trifluoromethoxyphenyl)-6-methyl-pyrazin-2-yl]amine 59 (NGD 98-2): an orally active corticotropin releasing factor-1 (CRF-1) receptor antagonist” (J Med Chem, 2011)
In brackets after ≈: the same amount, converted by molar mass. Activity calls are given as the source filed them. No cut-off for these calls is given here.

Tests used:
[1] = molecular target: T1, Corticotropin-releasing factor receptor 1 (Homo sapiens, UniProt P34998); assay: Displacement of [125I]-sauvagine from human CRF-1 receptor expressed in human IMR-32 cells after 2 hrs by scintillation counting; format: cell-based
T1 sequence (P34998 whole entry): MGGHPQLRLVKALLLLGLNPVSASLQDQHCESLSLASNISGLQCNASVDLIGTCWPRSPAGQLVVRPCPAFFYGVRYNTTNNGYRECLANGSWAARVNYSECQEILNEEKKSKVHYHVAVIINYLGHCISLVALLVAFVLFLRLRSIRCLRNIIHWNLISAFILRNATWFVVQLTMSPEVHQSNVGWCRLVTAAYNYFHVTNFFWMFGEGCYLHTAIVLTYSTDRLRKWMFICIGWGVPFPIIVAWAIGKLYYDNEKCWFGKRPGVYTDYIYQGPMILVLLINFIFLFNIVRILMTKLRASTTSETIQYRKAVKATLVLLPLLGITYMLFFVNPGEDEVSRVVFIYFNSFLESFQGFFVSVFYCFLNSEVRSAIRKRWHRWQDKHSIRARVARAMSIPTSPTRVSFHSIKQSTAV
How it was run: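 Competition binding against 125I-sauvagine on membrane preparations from IMR-32 human neuroblastoma cells, which express CRF-1 endogenously. Modified from a published method.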

[2] = Half life in human microsomes; format: ADME, Microsome
How it was run: (§1)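 Stability in human or rat liver microsomes; half-life (T1/2, min) of compound turnover reported.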

[3] = Half life in rat microsomes; format: ADME, Microsome; how it was run: as §1
Rattus norvegicus [4] = assay: Antihyperlocomotion activity in Wistar rat assessed as decrease in CRF-induced hyperlocomotion at 3 mg/kg, po administered 1 hr before CRF challenge measured after 1 hr; format: functional, organism-based; design: dose 3 mg/kg
How it was run: (§2)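 Oral dosing in rats 1 h before an ICV CRF challenge of 0.3 μg, across a 1–30 mg/kg range. The read-out was locomotor movement time, compared against TPGS-vehicle rats given CRF and rats given vehicle without CRF.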

[5] = molecular target: Corticotropin-releasing factor receptor 1 (Rattus norvegicus, UniProt P35353); assay: Displacement of [125I]-sauvagine from rat CRF-1 receptor expressed in rat cortical membrane after 2 hrs by scintillation counting; format: cell membranes
Sequence of Corticotropin-releasing factor receptor 1 (Rattus norvegicus, UniProt P35353) (P35353 whole entry): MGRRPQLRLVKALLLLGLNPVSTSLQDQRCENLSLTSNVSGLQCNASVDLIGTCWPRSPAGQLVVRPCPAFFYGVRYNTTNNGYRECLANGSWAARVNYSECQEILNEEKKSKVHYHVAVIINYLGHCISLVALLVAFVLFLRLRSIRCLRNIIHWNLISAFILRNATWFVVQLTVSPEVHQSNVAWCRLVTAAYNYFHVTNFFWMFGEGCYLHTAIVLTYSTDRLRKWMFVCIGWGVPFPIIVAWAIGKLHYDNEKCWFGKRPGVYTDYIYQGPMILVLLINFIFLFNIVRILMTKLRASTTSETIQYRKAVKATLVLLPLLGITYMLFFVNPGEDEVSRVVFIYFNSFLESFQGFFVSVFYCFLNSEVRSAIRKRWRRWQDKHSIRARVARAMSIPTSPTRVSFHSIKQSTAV
How it was run: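 Displacement of [125I]-sauvagine binding from rat cortical membrane homogenate with increasing compound concentrations; Ki derived.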

Rattus norvegicus [6] = assay: Antihyperlocomotion activity in Wistar rat assessed as decrease in CRF-induced hyperlocomotion at 10 mg/kg, po administered 1 hr before CRF challenge measured after 1 hr; format: functional, organism-based; design: dose 10 mg/kg; how it was run: as §2
Rattus norvegicus [7] = assay: Decrease in restrained-stress induced ATCH release in plasma of Sprague-Dawley rat at 3 mg/kg, po pretreated with compound for 1 hr by radioimmunoassay; format: functional, organism-based; design: dose 3 mg/kg
How it was run: (§3)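 Rats were dosed orally 1 h before a 10 min period of physical restraint, across a 1–30 mg/kg range. The read-out was plasma ACTH, compared against vehicle-treated stressed and unstressed rats.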

Rattus norvegicus [8] = assay: Decrease in restrained-stress induced ATCH release in plasma of Sprague-Dawley rat at 10 mg/kg, po pretreated with compound for 1 hr by radioimmunoassay; format: functional, organism-based; design: dose 10 mg/kg; how it was run: as §3
Rattus norvegicus [9] = assay: Ex vivo CRF-1 receptor occupancy in po dosed rat cortical homogenate assessed as inhibition of [I125]-sauvagine binding pretreated for 3 hrs; format: functional, organism-based
How it was run: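 Rats dosed orally at 1, 3 and 10 mg/kg; cortex taken at 3 h for ex vivo binding. Specific [125I]-sauvagine binding compared with vehicle-treated rats to give ex vivo ID50.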

[10] = molecular target: T1, Corticotropin-releasing factor receptor 1; assay: Antagonist activity at human CRF-1 receptor; format: functional

| Structure (SMILES) | Ki [1] [nM] | half-life [2] [min] | half-life [3] [min] | also measured |
| --- | --- | --- | --- | --- |
| CCc1nc(NC(CC)CC)c(OC)nc1-c1ccc(C(F)(F)F)cc1OC | 4.4 | 73 | 23 | – |
| CCc1nc(NC(CC)CC)c(OC)nc1-c1ccc(OC)cc1C(F)(F)F | 2.2 | 120 | 120 | – |
| CCc1nc(-c2ccc(OC)cc2Cl)c(OC)nc1NC(CC)CC | 1.1 | 120 | – | – |
| CCOc1ccc(-c2nc(CC)c(NC(CC)CC)nc2CC)c(OC)c1 | 7.8 | – | – | – |
| CCc1nc(NC(CC)CC)c(Cl)nc1-c1ccc(Cl)cc1Cl | 71 | 10 | < 1 | – |
| CCc1nc(-c2ccc(Cl)cc2Cl)c(C)nc1NC(CC)CC | 8.6 | 18 | 4.2 | – |
| CCc1nc(-c2ccc(OC(F)(F)F)cc2OC)c(CC)nc1NC(CC)CC | 7.2 | 13 | 2.5 | – |
| CCc1nc(-c2ccc(Cl)cc2Cl)c(CC)nc1NC(COC)COC | 224 | 9 | 2.5 | – |
| CCc1nc(NC(CC)CC)c(F)nc1-c1ccc(Cl)cc1Cl | 167 | 73 | 21 | – |
| CCc1nc(-c2cnc(C)cc2N(C)C)c(CC)nc1NC(CC)CC | 7.6 | 7 | < 1 | – |
| CCc1nc(-c2ccc(OC)nc2OC)c(CC)nc1NC(CC)CC | 11.6 | 9 | 2.5 | – |
| CCc1nc(-c2ccc(C)cc2OC)c(CC)nc1NC(CC)CC | 23.7 | 11 | < 1 | – |
| CCC(CC)Nc1nc(OC)c(-c2ccc(Cl)cc2Cl)nc1OC | 8.4 | 16 | 2.5 | – |
| CCc1nc(-c2ccc(Cl)cc2Cl)c(CC)nc1NC(C)CN(C)C (stereo not drawn) | 489 | 7 | < 1 | – |
| CCCN(CCN(C)C)c1nc(CC)c(-c2ccc(Cl)cc2Cl)nc1CC | 1540 | 5 | < 1 | – |
| CCc1nc(-c2ccc(OC(F)F)cc2Cl)c(OC)nc1NC(CC)CC | 2.5 | 120 | 17 | – |
| CCc1nc(-c2ccc(Cl)cc2Cl)c(CC)nc1NC(C1CC1)C1CC1 | 3.7 | 11 | 2.5 | – |
| CCc1nc(-c2ccc(Cl)cc2Cl)c(CC)nc1SC(C)CC (stereo not drawn) | 401 | 17 | 4.1 | – |
| CCCN(CCC)c1cc(C)nc2c(-c3cnc(N(C)C)cc3C)c(C)nn12 | – | – | – | Activity (Rattus norvegicus [4]): Active; Ki [5]: 3.8 nM; Activity (Rattus norvegicus [6]): Active; Activity (Rattus norvegicus [7]): Active; Activity (Rattus norvegicus [8]): Active; IC50 (Rattus norvegicus [9]): 0.074 µg/mL (≈ 0.194 µM); ED50 (Rattus norvegicus [9]; po, read-out: ID50 (the source's name)): 7.2 mg/kg |
| CCCN(CC1CC1)c1nc(CC)c(-c2ccc(Cl)cc2Cl)nc1CC | 19.2 | 12 | 4.2 | – |
| CCC(CC)Nc1nc(C)c(-c2ccc(Cl)cc2Cl)nc1C | 27 | 29 | 3.2 | – |
| CCc1nc(NC(CC)CC)c(OC)nc1-c1ccc(Cl)cc1Cl | 5.9 | 35 | – | – |
| CCOc1nc(-c2ccc(Cl)cc2Cl)c(CC)nc1NC(CC)CC | 151 | 120 | 74 | – |
| CCCC(CCC)N1CCn2nc(-c3ccc(Cl)cc3Cl)c3nc(C)cc1c32 | – | – | – | Ki [10]: 4 nM |
| CCc1nc(-c2cnc(OC)nc2OC)c(CC)nc1NC(CC)CC | 17.2 | 7 | < 1 | – |

| Structure (SMILES) | Ki [1] [nM] | half-life [2] [min] | half-life [3] [min] | also measured |
| --- | --- | --- | --- | --- |
| CCc1nc(N(CCOC)CCOC)c(CC)nc1-c1ccc(Cl)cc1Cl | 128 | 2 | < 1 | – |
| CCC(CC)Nc1nc(C)c(-c2ccc(Cl)cc2Cl)nc1OC | 4.3 | – | – | – |
| CCc1nc(NC(CC)CC)c(C)nc1-c1ccc(Cl)cc1Cl | 54 | 27 | 11 | – |
| CCc1nc(-c2ccc(OC)cc2O)c(CC)nc1NC(CC)CC | 1180 | 18 | 5.9 | – |
| CCc1nc(-c2ccc(OC(C)C)cc2OC)c(CC)nc1NC(CC)CC | 4.2 | 11 | < 1 | – |
| CCC(CC)Nc1nc(C)c(-c2ccc(OC(F)F)cc2Cl)nc1OC | 4.6 | 120 | 48 | – |
| CCc1nc(NC(CC)CC)cnc1-c1ccc(Cl)cc1Cl | 545 | 28 | – | – |
| CCc1nc(-c2ccc(Cl)cc2Cl)c(CC)nc1OC(CC)CC | 46 | 10 | 2.5 | – |
| CCc1nc(N(CC2CC2)CC2CC2)c(CC)nc1-c1ccc(Cl)cc1Cl | 26 | 8 | < 1 | – |
| CCc1nc(-c2ccc(C(F)(F)F)cc2OC)c(CC)nc1NC(CC)CC | 5.6 | 11 | – | – |
| CCC(CC)Nc1nc(OC)c(-c2ccc(Cl)cc2Cl)nc1C | 14.4 | 56 | 17 | – |
| CCc1nc(NC(CC)CC)c(OC)nc1-c1ccc(OC(F)F)cc1Cl | 1.4 | 120 | 47 | – |
| CCc1nc(-c2ccc(Cl)cc2Cl)c(CC)nc1CC(CC)CC | 68 | 13 | 2.5 | – |
| CCc1nc(-c2ccc(OC)cc2C(F)(F)F)c(CC)nc1NC(CC)CC | 4.4 | 12 | 4.3 | – |
| CCC(CC)Nc1nc(C)c(-c2ccc(C(F)(F)F)cc2OC)nc1OC | 1.3 | 120 | 120 | – |
| COCC(COC)Nc1nc(C)nc2c(-c3ccc(Cl)cc3Cl)c(C)nn12 | – | – | – | Ki [10]: 2 nM |
| CCc1cc(OC)ccc1-c1nc(OC)c(NC(CC)CC)nc1CC | 1.9 | 120 | 120 | – |
| CCc1nc(-c2ccc(OC(F)(F)F)cc2OC)c(OC)nc1NC(CC)CC | 6.1 | 52 | 36 | – |
| CCCN(CCC)c1c(C)ncc2c(-c3ccc(Cl)cc3Cl)cccc12 | – | – | – | Ki [10]: 103 nM |
| CCc1nc(NC(CC)CC)c(I)nc1-c1ccc(Cl)cc1Cl | 12 | – | – | – |
| CCOc1ccc(-c2nc(OC)c(NC(CC)CC)nc2C)c(Cl)c1 | 5.9 | 120 | 47 | – |
| CCc1nc(-c2ccc(Cl)cc2Cl)c(OC)nc1NC(CC)CC | 8 | 42 | 11 | – |
| CCc1nc(-c2ccc(OC)cc2OC(F)(F)F)c(CC)nc1NC(CC)CC | 4.1 | 16 | 4.1 | – |
| CCc1nc(-c2ccc(OC)cc2OC)c(CC)nc1NC(CC)CC | 7.3 | 8 | 2.5 | – |
| CCCCc1nc(-c2ccc(Cl)cc2Cl)c(CC)nc1NC(CC)CC | 3660 | 22 | 4.2 | – |
